Assay [1] has as its system HeLa. Kind of assay: Induction of apoptosis in human HeLa cells assessed as chromatin condensation after 24 hrs by AO/EB staining-based fluorescent microscopic analysis. The assay is classed as functional, cell-based. The gist of the method:
(§1)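 HeLa monolayers were grown in 24-well plates and exposed for 24 h at 0, 5, 10, 20 and 40 µM. Cells were stained 10 min with AO/EB dye mix (100 µg/mL each) and washed with PBS. Morphology was then viewed by fluorescence microscopy: chromatin condensation, nuclear fragmentation, and membrane integrity.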

In the next assay the test system is MCF7. Kind of assay: Antiproliferative activity against human MCF7 cells after 44 hrs by MTT assay. The assay is classed as functional, cell-based. As to conditions: for IC50: MCF7, 44 h. The gist of the method: (§2)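 HeLa, A549, SGC-7901 and MCF-7 cells seeded at 5 × 10^4 per well in DMEM at 37 °C, 5% CO2, incubated overnight. Cells were then treated at […], with 0.5% DMSO as control. MTT added for 4 h at 37 °C, formazan dissolved in DMSO, absorbance read at 570 nm. Inhibition % = (1 − Atreatment/Acontrol) × 100. Triplicate wells, each experiment repeated at least three times.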
A general note: Tetrazolium dyes change colour on reduction, which living cells bring about.

The test system of assay [2] is HeLa. Kind of assay: Induction of apoptosis in human HeLa cells assessed as nuclear fragmentation after 24 hrs by AO/EB staining-based fluorescent microscopic analysis. The assay is classed as functional, cell-based. The method in brief: as §1
For another assay, the system named is A549. As to the kind of experiment: Antiproliferative activity against human A549 cells after 44 hrs by MTT assay. The assay is classed as functional, cell-based. As to conditions: for IC50: A549, 44 h. The gist of the method:
as §2

A further assay concerns SGC-7901. Kind of assay: (§3) Antiproliferative activity against human SGC7901 cells after 44 hrs by MTT assay. In kind it is functional, cell-based. The method in brief: as §2
Assay [3] can be described thus: as §3. As to conditions: SGC-7901, 44 h. In kind it is functional, cell-based. The gist of the method: as §2
In assay [4] the test system is HeLa. Kind of assay: Antiproliferative activity against human HeLa cells after 44 hrs by MTT assay. In kind it is functional, cell-based. The gist of the method:
as §2

The species entered for assay [5] is Homo sapiens. As to the kind of experiment: Stabilization of HTG21 G-quadruplex DNA at 2.5 to 15 uM by PCR-stop assay. The gist of the method:
(§4)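 PCR-stop on forward primer HTG21 or mutant HTG21mu with reverse primer RevHTG21, each primer 0.4 µM. Mixes contained 0.2 mM dNTP and 1.5 U Taq in 1× Thermopol buffer (20 mM Tris–HCl, 10 mM KCl, 10 mM (NH4)2SO4, 2 mM MgSO4, 0.1% Triton X-100, pH 8.8). Ligand was tested at 0–15 µM. Products were resolved by electrophoresis and imaged under UV.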

For assay [6], the system named is HeLa. Kind of assay: Induction of apoptosis in human HeLa cells assessed as early apoptotic cells at 40 uM after 24 hrs by annexin V-FITC/propidium iodide staining-based flow cytometric analysis (reference value: 0.11%). The assay is classed as functional. The method in brief: (§5)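 HeLa cells were seeded at 3 × 10^5 per well in DMEM at 37 °C, 5% CO2, and treated with 0, 10, 20 or 40 µM for 24 h. Cells were trypsinized, washed in cold PBS, resuspended in binding buffer, and stained with Annexin V-FITC plus PI for 20 min in the dark. Flow cytometry quadrants defined early (Annexin+/PI−) and late (Annexin+/PI+) apoptotic cells.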
In general terms: In flow cytometry, cells or beads pass a laser one at a time.

Assay [7] has as its system HeLa. As to the kind of experiment: Induction of apoptosis in human HeLa cells assessed as early apoptotic cells at 10 uM after 24 hrs by annexin V-FITC/propidium iodide staining-based flow cytometric analysis (reference value: 0.11%). In kind it is functional. The gist of the method: as §5
For assay [8], the system named is HeLa. As to the kind of experiment: Induction of apoptosis in human HeLa cells assessed as late apoptotic cells at 40 uM after 24 hrs by annexin V-FITC/propidium iodide staining-based flow cytometric analysis (reference value: 0.36%). The assay is classed as functional. The method in brief:
as §5

For assay [9], the species on record is Homo sapiens. Kind of assay: Binding affinity to HTG21 G-quadruplex DNA at 5 uM by fluorescence emission spectroscopic analysis. The method in brief: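 Fluorescence emission titration with ligand fixed at […] and annealed HTG21 varied up to […]. Buffer was Tris–HCl 10 mM, pH 7.4, containing KCl or NaCl. Quenching was plotted as F0/F versus [HTG21]/[compound] and fitted.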

The species entered for assay [10] is Homo sapiens. Kind of assay: Binding affinity to HT6 G-quadruplex DNA at 0.5 to 1 compound to DNA ratio by NMR spectroscopic analysis. The method in brief:
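1H NMR at 25 °C on d(TTAGGG) 0.2 mM in 90% H2O/10% D2O with 150 mM KCl and 25 mM potassium phosphate, pH 7.0. Compound/quadruplex ratios were 0, 0.5 and 1. Watergate water suppression was used, and imino proton signals were monitored. Oligonucleotide was HPLC-purified.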

Assay [11] concerns HeLa. Kind of assay: Induction of apoptosis in human HeLa cells assessed as early apoptotic cells at 20 uM after 24 hrs by annexin V-FITC/propidium iodide staining-based flow cytometric analysis (reference value: 0.11%). The assay is classed as functional. The method in brief:
as §5

Assay [12] is filed under the species Homo sapiens. Kind of assay: Binding affinity to HTG21 G-quadruplex DNA assessed as transition temperature using Na+ buffer at 1:1 compound to DNA ratio by CD spectrometric analysis (reference value: 55.1 degC). The method in brief: (§6)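 CD melting of HTG21 at 5 µM with ligand at 5 µM (1:1). Buffer was Tris–HCl 10 mM, pH 7.4, containing KCl or NaCl. Signal was monitored at 295 nm and curves were normalized to obtain the melting temperature. HTG21 was pre-annealed at 95 °C for 5 min, cooled slowly, and held at 4 °C overnight.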

For assay [13], the species on record is Homo sapiens. As to the kind of experiment: Binding affinity to HTG21 G-quadruplex DNA assessed as hypochromicity by electronic absorption spectroscopic analysis. The method in brief:
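Absorption titration with ligand fixed at […] and HTG21 added at […], in Tris–HCl 10 mM, pH 7.4, containing KCl or NaCl. HTG21 was annealed at 95 °C for 5 min, cooled slowly, and held at 4 °C overnight. Absorbance decrease was followed. Binding constant was taken from a plot of [DNA]/(εa−εf) versus [DNA].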

Assay [14] is filed under the species Homo sapiens. Kind of assay: Stabilization of HTG21mu G-quadruplex DNA at 15 uM by PCR-stop assay. The method in brief:
as §4

Assay [15] deals with HeLa. As to the kind of experiment: Induction of apoptosis in human HeLa cells assessed as late apoptotic cells at 10 uM after 24 hrs by annexin V-FITC/propidium iodide staining-based flow cytometric analysis (reference value: 0.36%). The assay is classed as functional. The gist of the method: as §5
The test system of assay [16] is HeLa. As to the kind of experiment: Induction of apoptosis in human HeLa cells assessed as increase in apoptotic ratio after 24 hrs by annexin V-FITC/propidium iodide staining-based flow cytometric analysis. In kind it is functional, cell-based. The gist of the method:
as §5

For assay [17], the species on record is Homo sapiens. Kind of assay: Binding affinity to HTG21 G-quadruplex DNA assessed as transition temperature using K+ buffer at 1:1 compound to DNA ratio by CD spectrometric analysis (reference value: 64.6 degC). The gist of the method: as §6
The test system of assay [18] is Calf thymus DNA. As to the kind of experiment: Binding affinity to calf thymus DNA at 5 uM by fluorescence emission spectroscopic analysis. As to conditions: Bos taurus. In kind it is nucleic-acid assay.
For assay [19], the system named is Calf thymus DNA. As to the kind of experiment: Binding affinity to calf thymus DNA assessed as hypochromicity by electronic absorption spectroscopic analysis. In kind it is nucleic-acid assay. As to conditions: Bos taurus.
Assay [20] concerns HeLa. As to the kind of experiment: Induction of apoptosis in human HeLa cells assessed as late apoptotic cells at 20 uM after 24 hrs by annexin V-FITC/propidium iodide staining-based flow cytometric analysis (reference value: 0.36%). In kind it is functional. The gist of the method:
as §5

Active and inactive are the calls of the source. The rule behind the calls is not given here. Where only a bound is given, the exact number is not on record here.

For the compound `O=C(CN1CCCC1)Nc1ccc2oc3ccc(NC(=O)CN4CCCC4)cc3c(=O)c2c1`, the Activity entry in the assay on HeLa [1], with MCF7, in the assay with HeLa [2], with A549, with SGC-7901 and in the assay on HeLa [4] was “Dose-dependent effect” each time. In addition, the 50% inhibitory concentration (IC50) – broadly, the midpoint of a concentration-inhibition curve – in the assay on MCF7 amounted to 34.9 µM; in the assay with A549 it was 21.5 µM; in assay [3], 35.9 µM; in the assay on HeLa [4], 48.2 µM.
For `CCN(CC)CC(=O)Nc1ccc2oc3ccc(NC(=O)CN(CC)CC)cc3c(=O)c2c1`, the Activity result in the assay on HeLa [1], with MCF7, with HeLa [2], in the assay with A549, in the assay with SGC-7901 and in the assay with HeLa [4] was “Dose-dependent effect” in each case. For the same compound, the IC50 in the assay on MCF7 came out at 26.6 µM; in the assay with A549, 19.9 µM; in assay [3], 32.2 µM; in the assay with HeLa [4] it was 20.4 µM.
As for `CN(C)CC(=O)Nc1ccc2oc3ccc(NC(=O)CN(C)C)cc3c(=O)c2c1`, the result in the assay listed under Homo sapiens [5], in the assay listed under Homo sapiens [9] and in the assay listed under Homo sapiens [10] was Active. Also, the Activity is 32.07% in the assay on HeLa [6]; 12.36% in the assay with HeLa [7]; 60.78% in the assay on HeLa [8]; 22.69% in the assay on HeLa [11]; “Dose-dependent effect” with HeLa [1]; 9.45% in the assay with HeLa [15]. Moreover, the Activity result in the assay on HeLa [16] was “Dose-dependent effect”; in the assay with MCF7 it was “Dose-dependent effect”; with HeLa [2], “Dose-dependent effect”; in the assay on A549, “Dose-dependent effect”; in the assay on HeLa [20] it was 18.24%; with SGC-7901, “Dose-dependent effect”. In the assay on HeLa [4], the Activity result was “Dose-dependent effect”. Further, the T was 60.8 °C in the assay listed under Homo sapiens [12] and 70.3 °C in the assay filed under Homo sapiens [17]. Moreover, the values for the Kb in the assay filed under Homo sapiens [13] and in the assay on Calf thymus DNA [19] were 2.89 ×10⁴ /M and 0.46 ×10⁴ /M, respectively. The outcome in the assay filed under Homo sapiens [14] and with Calf thymus DNA [18] was inactive. Moreover, the IC50 in the assay with MCF7 came out at 23 µM; with A549, 18.7 µM; in [3], 17.3 µM; in the assay on HeLa [4], 13.2 µM.
`O=C(CN1CCOCC1)Nc1ccc2oc3ccc(NC(=O)CN4CCOCC4)cc3c(=O)c2c1`: the Activity entry with HeLa [1], in the assay with MCF7, in the assay with HeLa [2], with A549, in the assay with SGC-7901 and with HeLa [4] was “Dose-dependent effect” in each case. Also, the IC50 with MCF7 was greater than 100 µM; in the assay on A549 it was 80.5 µM; in assay [3] it was 84.9 µM; in the assay with HeLa [4], greater than 100 µM.
Turning to `O=C(CN1CCCCC1)Nc1ccc2oc3ccc(NC(=O)CN4CCCCC4)cc3c(=O)c2c1`, the Activity result in the assay on HeLa [1], with MCF7, in the assay with HeLa [2], with A549, in the assay with SGC-7901 and in the assay with HeLa [4] was “Dose-dependent effect” each time. Also, the 50% inhibitory concentration (IC50) in the assay with MCF7 was 83.9 µM; in the assay on A549, greater than 100 µM; in assay [3], 86.7 µM; with HeLa [4], greater than 100 µM.
